Assay outcomes (PubChem)
Rows were chosen to be rich in hits. Some 1.8% of all compounds tested hit in one or more screens of this group.
M4 antag: CHRM4 antagonism in calcium assay. hit rate 0.73% among 360,000. P08173. CHO-hM4 cells, ACh EC80, Fluo-8 calcium fluorescence. inhibition, % at 3 µM;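 active means inhibition above its plate's cutoff, the mean inhibition of sample wells plus 3 SD, cut at about 27% in these data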;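 further: 0% = acetylcholine EC80 with DMSO and 100% = DMSO without agonist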
CHRM5 PAM: potentiates acetylcholine response at human M5 receptor; CHO-K1 hM5, Fluo-8 calcium, ACh EC20 PAM; 0% = ACh EC20, 100% = ACh EC100; P08912; activation, % at 3 µM; hit rate 0.3% among 360,000; AID 624038;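 active means activation above the run cutoff, the mean activation of all test compounds plus 3 SD, cut at about 18% in these data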
Target sequence (P08912 whole entry, looked up): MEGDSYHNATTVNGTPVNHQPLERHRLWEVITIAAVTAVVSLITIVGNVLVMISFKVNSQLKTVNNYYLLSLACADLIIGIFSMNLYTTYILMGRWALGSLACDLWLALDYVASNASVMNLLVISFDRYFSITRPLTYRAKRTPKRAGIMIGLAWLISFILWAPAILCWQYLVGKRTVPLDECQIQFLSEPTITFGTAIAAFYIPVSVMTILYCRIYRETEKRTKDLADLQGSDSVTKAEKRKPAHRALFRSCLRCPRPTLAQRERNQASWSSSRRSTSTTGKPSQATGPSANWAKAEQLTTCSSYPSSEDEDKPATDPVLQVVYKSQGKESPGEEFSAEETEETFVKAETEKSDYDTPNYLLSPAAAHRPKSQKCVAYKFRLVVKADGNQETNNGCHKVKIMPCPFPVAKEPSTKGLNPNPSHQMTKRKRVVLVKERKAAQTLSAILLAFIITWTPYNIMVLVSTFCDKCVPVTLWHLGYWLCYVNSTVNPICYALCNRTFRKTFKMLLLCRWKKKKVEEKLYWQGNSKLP
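Measured by: Fluo-8 calcium fluorescence; material: human M5 receptor in CHO-K1 cells; schedule: Post-acetylcholine fluorescence recording 140 s; benchmarks: low control EC20 acetylcholine (0%), high control EC100 acetylcholine (100%); read-out: Max/basal fluorescence ratio as % of EC20–EC100 ACh window; compound: single dose, 3 µM nominal final test concentration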
M4 PAM: positive allosteric modulators of human muscarinic M4 receptor; P08173; CHO-K1 hM4/Gqi5, Fluo-8 calcium fluorescence, ACh EC20; 0% = ACh EC20, 100% = maximal ACh; hit rate 0.4% among 360,000; activation, % at 3 µM;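 active means activation above its plate's cutoff, the mean activation of sample wells plus 3 SD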
M5 ag: CHRM5 agonism in calcium assay; P08912; CHO-K1 hM5 cells, Fluo-8 calcium fluorescence; 0% DMSO wells, 100% maximal acetylcholine response; AID 624037; hit rate 0.19% among 360,000; activation, % at 3 µM;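 active means activation above the run's mean over test compounds plus 3 SD, cut at about 23% in these data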;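 further: signal is peak over basal fluorescence ratio across the kinetic read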
CHRM4 agonist: agonists of human muscarinic M4 receptor (CHRM4); activation, % at 3 µM; P08173; hit rate 0.14% among 360,000; CHO-K1 hM4/Gqi5, Fluo-8 calcium fluorescence; vehicle 0%, full acetylcholine response 100%;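 active means activation above the run mean over all test wells plus 3 SD, cut at about 32% in these data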;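 further: peak over basal fluorescence ratio per well then scaled between controls; 0% = DMSO wells and 100% = acetylcholine at EC100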
CHRM5 antagonist: CHRM5 antagonism in calcium assay; P08912; CHO-hM5 cells, Fluo-8 calcium fluorescence, ACh EC80; inhibition, % at 3 µM; hit rate 0.59% among 360,000; AID 624040;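 active means inhibition above a per-plate cutoff, the mean of that plate's test compounds plus 3 SD, cut at about 27% in these data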;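 further: 0% = acetylcholine EC80 with DMSO and 100% = DMSO without agonist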
* marks the source's active call; other numbers are inactive results; x = not tested or not shown; ! = a repeat was not active.

SMILES	M4 antag	CHRM5 PAM	M4 PAM	M5 ag	CHRM4 agonist	CHRM5 antagonist
CC(=O)Nc1ccc(Sc2ccc([N+](=O)[O-])o2)cc1	3.8	-10.2	5.3	-3.4	-0.4	14.1
Cc1ccc(S(=O)(=O)N(C)C)cc1NC(=O)CN1C(=O)NC2(CCCCCC2)C1=O	8.2	-9.1	-6.4	-3.5	0.2	29.1*
CC(C)(C)OC(=O)N[C@@H](Cc1ccccc1)c1nnc(SCC(N)=O)o1	-6.7	-1.1	-12.3	2.4	-0.2	1.8
CCCCNc1c(-c2ccc(OC)c(SC3CCCCC3)c2)nc2cc(C)ccn12	28.6*	-13.1	-12.1	-7.8	7.4	14.6
CC(c1ccccc1)N(CCC(c1ccccc1)C1CCOC(C)(C)C1)C(=O)c1ccco1 (centres undefined)	-5.3	-17.0	-7.5	-7.4	3.8	29.9*
CCCCNC(=O)c1cc2cc(CC)ccc2[nH]1	-5.8	2.6	4.9	0.8	-1.3	5.9
C[C@@]12C(=O)Nc3ccc(F)cc3C(=O)N1[C@H]1c3ccccc3OC[C@@H]1[C@@H]2c1ccccc1	89.1*	-39.2	-15.2	-9.6	0.2	56.8*
Cc1oc(C(C)(C)C)cc1C(=O)NCc1ccc2c(c1)OCO2	-10.1	-0.2	1.9	0.7	1.6	9.1
COc1ccc(C(=O)c2[nH]c(N)c(C(=O)NCCc3c[nH]c4ccccc34)c2-c2ccccc2Br)cc1	-1.1	-3.3	-5.0	2.1	4.0	1.0
Cc1cc(C)nc(/N=C(\N)Nc2ccc(OCc3ccccc3)cc2)n1	97.6*	-18.6	-28.1	62.6*	111.3*	96.3*
CC1CCC(NC(=O)C(NS(=O)(=O)c2ccc(Br)cc2)C(C)C)CC1 (centres undefined)	-5.2	-3.4	5.1	4.6	-0.2	-5.0
OC(c1cccnc1)c1nc(-c2ccc3c(c2)OCO3)cs1 (centres undefined)	-5.3	-2.3	5.5	4.1	3.4	4.1
C[C@@]12C(=O)Nc3cc(F)c(F)cc3C(=O)N1[C@H]1c3ccccc3OC[C@@H]1[C@@H]2c1ccccc1	71.3*	-38.3	-14.8	-4.4	2.2	23.4
CC(C)(C)c1cc(-c2nc(N)nc(N)n2)c(O)c(C(C)(C)C)c1	-1.0	24.2*	10.4	4.7	-0.3	-13.1
CCc1c(C2(O)CCCCC2)[nH]c2cc(C(F)(F)F)ccc12	41.6*	-22.9	-15.6	-5.7	0.6	10.1
COCCCNC(=O)C(C)N1c2cccc3cccc(c23)S1(=O)=O (centres undefined)	-11.4	7.3	0.6	3.4	0.2	-5.6
CCN(CC)CCN(Cc1cc2cc(C)ccc2[nH]c1=O)C(=S)Nc1ccccc1	5.5	-16.2	-5.7	52.1*	0.6	45.6*
S=c1[nH]nc(CN2CCCCC2)n1Cc1ccccc1	31.5*	-33.2	-27.1	-18.1	0.2	6.2
CCCN(CC(=O)Nc1ccccc1C)C(=O)C1CCN(C(=O)Nc2ccccc2)CC1	-18.8	-7.1	20.6*	0.4	1.6	11.5
O=C1C=C(c2ccc3c(c2)OCO3)C[C@@H](c2ccc(Cl)cc2)C1	-6.1	1.9	6.1	3.8	1.2	1.7
CCc1c(N)nc(N)nc1Nc1ccc(C)c(C)c1	-17.5	-12.1	6.9	2.4	4.0	3.8
CCOc1ccc(/C=C/C2=Cc3c(sc(NC(=O)CSc4n[nH]c(N)n4)c3C#N)C(C)(C)C2)cc1	47.3*	8.1	-1.8	7.9	7.5	22.7
CCCCCCCC[n+]1cccc2c3ccccc3ccc21	64.6*	-17.9	-24.7	-14.2	0.4	36.4*
CN1C(=S)N(c2cccnc2)C(=O)/C1=C\c1ccc(N(C)C)cc1	11.0	-20.9	-7.2	59.9*	13.7	31.3*
OCCN(CCO)CC(O)CN1c2ccccc2Sc2ccccc21 (centres undefined)	15.8	-2.6	-6.7	-6.9	1.5	9.8
SMILES	M4 antag	CHRM5 PAM	M4 PAM	M5 ag	CHRM4 agonist	CHRM5 antagonist
CNCC/C=C1/c2ccccc2CSc2ccccc21	42.8*	-29.6	-19.8	-11.6	6.8	80.8*
Cc1ccc(O)c(C(=O)c2cnc3c(c2)c(=O)n(C)c(=O)n3C)c1	-3.0	2.8	5.5	0.0	1.6	5.0
CCOC(=O)c1ccc(N=c2sc(C(=O)OC)cc(=O)n2CCCN2CCOCC2)cc1	52.2*!	-7.6	-12.8	-1.1	2.1	3.0
CCCCn1c(N)c(N(CC(C)C)C(=O)CSc2nnc(C)n2-c2ccc(OC)cc2)c(=O)[nH]c1=O	-8.4	4.0	5.9	-2.0	0.6	3.3
O=[N+]([O-])c1ccc(N2CCN(C(=S)NCc3ccc(Cl)cc3)CC2)cc1	19.7	-20.4	-18.9	1.6	13.7	29.1*
CC(=O)Nc1ccc(NC(=O)CSc2ccc3nnc(-c4ccccn4)n3n2)cc1	-4.5	0.9	11.8	-3.6	0.9	2.5
Cc1ccccc1OCc1nnc(SCc2nc3ccccc3c(=O)[nH]2)n1C	49.3*	-3.2	-14.7	0.1	-0.8	3.4
CCC(C)[C@H]1CN=C(N)N1CCc1cc(C(F)(F)F)cc(C(F)(F)F)c1 (some centres undefined)	9.8	-41.8	-7.9	-10.5	-0.1	29.3*
COc1ccc(OC)c(C(=O)COC(=O)c2c(OC)cccc2OC)c1	-0.7	-3.0	-4.4	-0.5	3.6	-5.8
COc1ccccc1Cn1c(=O)[nH]c2cccnc21	-3.8	41.1*	-1.1	-4.5	1.8	6.0
Cc1ccc(-c2nc(C=Nc3ccccc3)c(O)o2)cc1	-5.2	-1.8	0.7	-6.9	1.5	-13.8
Cc1cc(C)c2c3c(sc2n1)C(=O)N(c1ccccc1)CC(=O)N3	31.7*	-1.5	16.8	-0.7	3.1	2.7
CC(=O)Nc1ccc(S(=O)(=O)Nc2cccc3cccnc23)cc1	10.3	-3.0	-5.8	1.4	5.9	4.6
O=CN1CCN(C=O)C(O)C1O (centres undefined)	6.3	-7.6	-4.1	2.9	0.9	7.0
O=c1c(O)c(-c2cccs2)oc2ccc(Cl)cc12	32.2*	-22.0	-17.8	65.6*	344.0*	30.9*
Nc1nc(N)c(Br)c(Nc2ccc(Cl)c(Cl)c2)n1	-20.2	29.3*	23.1	25.3*	3.6	0.2
O=C(Nc1ccc(F)cc1)Nc1ccccc1NS(=O)(=O)c1cccs1	0.4	-19.2	-12.0	10.8	14.1	25.5
COc1ccccc1CNC(=O)Nc1nc(C(N)Cc2ccc(Cl)cc2)cs1 (centres undefined)	26.6*	-1.2	-3.6	5.9	15.1	3.9
